Measured values: ChEMBL document CHEMBL4732158, “Bicyclic Ligand-Biased Agonists of S1P: Exploring Side Chain Modifications to Modulate the PK, PD, and Safety Profiles” (J Med Chem, 2021)

Key:
[1] = Reduction in circulating lymphocytes count in Lewis rat at 1 mg/kg, po measured at 24 hrs by hematology analyzer based analysis; assay type: organism-based; set-up: scale not given: the % may be the effect or the level left; details: in vivo
How it was run: (§1)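 Lewis rats (n = 2−4) dosed orally at 0.5, 1, 2 or 5 mg/kg; blood parent and phosphate metabolite concentrations and lymphocyte counts taken 4 and 24 h post-dose; phosphate-to-parent ratio from 24 h levels; significance versus vehicle by ANOVA with Dunnett's test.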

[2] = Drug metabolism in Lewis rat blood assessed as phosphate ester metabolite to parent ratio at 1 mg/kg, po measured at 24 hrs by LC-MS/MS analysis; details: in vivo
[3] = Pulmonary toxicity in Lewis rat assessed as fold elevation of BAL protein content at 1 mg/kg, po by chemistry analyzer based analysis relative to control; assay type: organism-based; details: in vivo
How it was run: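 Lewis rats dosed orally; bronchoalveolar lavage protein measured at study end, expressed as fold over vehicle control.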

[4] = Cardiotoxicity in human iPSC derived cardiomyocytes assessed as change in heart rate at 10 nM measured over 2 hrs by multi-electrode array relative to control; assay type: toxicity, cell-based; details: stem cell-derived cardiomyocyte, 0.01 µM
How it was run: (§2)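 Phosphate metabolite of each compound prepared and tested on cultured human induced pluripotent stem cell-derived cardiomyocytes at 1 and 10 nM; beat rate change averaged over three or more replicates per concentration unless noted (some n = 2).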

[5] = Half life in Lewis rat at 1 mg/kg, po measured at 4 to 72 hrs; assay type: ADME, organism-based; details: in vivo, time 4-72 hrs
How it was run: (§3)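 Half-life estimated from oral-dosing blood PK profiles in Lewis rats sampled at four time points: 4, 24, 48 and 72 h.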

[6] = Drug concentration in Lewis rat blood assessed as concentration of parent compound at 1 mg/kg, po measured at 4 hrs by LC-MS/MS analysis; assay type: ADME, organism-based; details: for concentration at 4 h: Lewis, blood; for concentration at 4 h / concentration: read-out: Ct; how it was run: as §1
[7] = Drug metabolism in Lewis rat blood assessed as concentration of parent compound at 1 mg/kg, po measured at 24 hrs by LC-MS/MS analysis; assay type: ADME, organism-based; details: for concentration at 24 h: Lewis, blood; for concentration at 24 h / concentration: read-out: Ct; for concentration / Ct: in vivo, 1 mg/kg, 24 h; for Ct: BLD = below limit of detection; how it was run: as §1
Rattus norvegicus [8] = experiment: Reduction in circulating lymphocytes count in Lewis rat at 1 mg/kg, po measured at 4 hrs by hematology analyzer based analysis; assay type: functional; set-up: scale not given: the % may be the effect or the level left; how it was run: as §1
[9] = Cardiotoxicity in human iPSC derived cardiomyocytes assessed as change in heart rate at 1 nM measured over 2 hrs by multi-electrode array relative to control; assay type: toxicity, cell-based; details: stem cell-derived cardiomyocyte, 0.001 µM; how it was run: as §2
Rattus norvegicus [10] = experiment: Reduction in circulating lymphocytes count in Lewis rat at 2 mg/kg, po measured at 4 hrs by hematology analyzer based analysis; assay type: functional; set-up: scale not given: the % may be the effect or the level left
How it was run: (§4)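 Lewis rats (n = 2−4) dosed orally; whole-blood lymphocyte counts taken 4 h and 24 h after dosing and reduction expressed versus vehicle-treated rats. Significance by ANOVA with Dunnett's test (p < 0.05 vs vehicle). Blood levels of parent and phosphate metabolite measured at the same time points in this PK/PD screen.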

[11] = Ratio of drug metabolism in Lewis rat blood assessed as phosphate ester metabolite to parent drug at 2 mg/kg, po measured at 24 hrs by LC-MS/MS analysis; assay type: ADME, organism-based; details: in vivo; how it was run: as §1
[12] = Drug concentration in Lewis rat blood assessed as concentration of parent compound at 2 mg/kg, po measured at 24 hrs by LC-MS/MS analysis; assay type: ADME, organism-based; details: in vivo; for concentration: read-out: Ct; how it was run: as §1
[13] = Drug concentration in Lewis rat blood assessed as concentration of parent compound at 2 mg/kg, po measured at 4 hrs by LC-MS/MS analysis; assay type: ADME, organism-based; details: Lewis, blood, read-out: Ct; how it was run: as §1
[14] = Reduction in circulating lymphocytes count in Lewis rat at 2 mg/kg, po measured at 24 hrs by hematology analyzer based analysis; assay type: Functional, organism-based; set-up: scale not given: the % may be the effect or the level left; details: in vivo; how it was run: as §4
[15] = Half life in Lewis rat at 2 mg/kg, po measured at 4 to 72 hrs; assay type: ADME, organism-based; details: Lewis, in vivo, time 4-72 hrs; how it was run: as §3
[16] = in vivo, 1 mg/kg, 4 h, 1 mg/kg, 4 h

CCCCSC[C@@H]1CCc2cc([C@H]3CC[C@](N)(CO)C3)ccc2C1
Activity [1]: 63%
Ratio [2]: 0.36
fold change (FC) [3]: 1.1
Activity [4]: -46%
half-life [5]: 27 h
Ct ([6]; in vivo, 1 mg/kg, 4 h, BLD = below limit of detection): Bld
concentration at 24 h [7]: 73 nM
Activity (Rattus norvegicus [8]): 6%
Activity [9]: -28%

CCCCCOC[C@@H]1CCc2cc([C@H]3CC[C@](N)(CO)C3)ccc2C1
Activity [1]: 80%
fold change (FC) [3]: 2
concentration at 4 h [6]: 27 nM
concentration at 24 h [7]: 28 nM
Activity (Rattus norvegicus [8]): 27%

CCCCCCCOC1CCc2cc([C@H]3CC[C@](N)(CO)C3)ccc2C1 (stereo in doubt; 33a)
Activity [1]: 80%
fold change (FC) [3]: 0.85
half-life [5]: 29 h
concentration at 4 h [6]: 32 nM
concentration [7]: 54 nM
Activity (Rattus norvegicus [8]; 1 mg/kg, 4 h): 13%

CCCCCOC1CCc2cc([C@H]3CC[C@](N)(CO)C3)ccc2C1 (stereo in doubt; 10a)
Activity [1]: 78%
Ratio [2]: 0.86
fold change (FC) [3]: 0.94
concentration at 4 h [6]: 244 nM
concentration at 24 h [7]: 210 nM
Activity (Rattus norvegicus [8]; 1 mg/kg, 4 h): 62%

CCCCCCOC1CCc2cc([C@H]3CC[C@](N)(CO)C3)ccc2C1 (stereo in doubt; 30a)
Activity [1]: 82%
fold change (FC) [3]: 1.1
Activity [4]: -40%
concentration [6, 16]: 53 nM
concentration [7]: 28 nM
Activity (Rattus norvegicus [8]; 1 mg/kg, 4 h): 39%
Activity [9]: -39%

CCCOCCOC1CCc2cc([C@H]3CC[C@](N)(CO)C3)ccc2C1 (stereo partly specified)
Activity [1]: 70%
fold change (FC) [3]: 1.3
Activity (Rattus norvegicus [10]): 0%
Ratio [11]: 2.4
concentration at 4 h [6]: 46 nM
Ct [7]: Bld
Activity (Rattus norvegicus [8]): 72%
Ct ([12]; BLD = below limit of detection): Bld
concentration at 4 h [13]: 100 nM
Activity [14]: 40%

CCC/C=C/CC1CCc2cc([C@H]3CC[C@](N)(CO)C3)ccc2C1 (single isomer, unassigned)
Activity [1]: 62%
Ratio [2]: 2.3
Activity [4]: -23%
half-life [5]: 62 h
concentration at 4 h [6]: 31 nM
concentration at 24 h [7]: 51 nM
Activity (Rattus norvegicus [8]): 10%
Activity [9]: -9.6%

CCCC/C=C\[C@@H]1CCc2cc([C@H]3CC[C@](N)(CO)C3)ccc2C1
Activity [1]: 0%
Ratio [2]: 0.27
concentration at 4 h [6]: 24 nM
concentration at 24 h [7]: 24 nM
Activity (Rattus norvegicus [8]): 4%

CCCOCCOC[C@H]1CCc2cc([C@H]3CC[C@](N)(CO)C3)ccc2C1
Activity [1]: 20%
fold change (FC) [3]: 2.4
concentration at 4 h [6]: 78 nM
Ct [7]: Bld
Activity (Rattus norvegicus [8]): 67%

CCCCCCCOC1CCc2cc([C@H]3CC[C@](N)(CO)C3)ccc2C1 (stereo in doubt; 33b)
fold change (FC) [3]: 1
concentration [6, 16]: 40 nM
concentration [7]: 25 nM
Activity (Rattus norvegicus [8]; 1 mg/kg, 4 h): 14%

CCSCCCC1CCc2cc([C@H]3CC[C@](N)(CO)C3)ccc2C1 (single isomer, unassigned)
half-life [15]: 14 h
Activity (Rattus norvegicus [10]): 65%
Activity [4]: -53%
Activity [9]: -42%
concentration [12]: 42 nM
concentration at 4 h [13]: 190 nM
Activity [14]: 74%

CCCCOC[C@@H]1CCc2cc([C@H]3CC[C@](N)(CO)C3)ccc2C1
Activity [1]: 71%
Ratio [2]: 0.64
fold change (FC) [3]: 0.95
concentration at 4 h [6]: 66 nM
concentration at 24 h [7]: 39 nM
Activity (Rattus norvegicus [8]): 42%

CCCCCCOC1CCc2cc([C@H]3CC[C@](N)(CO)C3)ccc2C1 (stereo in doubt; 30b)
fold change (FC) [3]: 1.4
concentration [6, 16]: 362 nM
concentration [7]: 417 nM
Activity (Rattus norvegicus [8]; 1 mg/kg, 4 h): 20%

CCCCCOC[C@H]1CCc2cc([C@H]3CC[C@](N)(CO)C3)ccc2C1
Activity [1]: 32%
fold change (FC) [3]: 1.7
concentration at 4 h [6]: 12 nM
concentration at 24 h [7]: 18 nM
Activity (Rattus norvegicus [8]): 7%

C=CCCOC[C@@H]1CCc2cc([C@H]3CC[C@](N)(CO)C3)ccc2C1
half-life [15]: 11 h
Activity (Rattus norvegicus [10]): 55%
Ratio [11]: 0.9
concentration [12]: 48 nM
concentration at 4 h [13]: 170 nM
Activity [14]: 74%

C=CCCCC[C@@H]1CCc2cc([C@H]3CC[C@](N)(CO)C3)ccc2C1
Activity [1]: 75%
Ratio [2]: 19
half-life [5]: 47 h
concentration at 4 h [6]: 30 nM
concentration at 24 h [7]: 40 nM
Activity (Rattus norvegicus [8]): 9%

CCC/C=C\CC1CCc2cc([C@H]3CC[C@](N)(CO)C3)ccc2C1 (single isomer, unassigned)
Activity [1]: 71%
Ratio [2]: 8.6
Activity [4]: -25%
half-life [5]: 59 h
concentration at 4 h [6]: 10 nM
concentration at 24 h [7]: 14 nM
Activity (Rattus norvegicus [8]): 13%
Activity [9]: -11%

COCCC1CCc2cc([C@H]3CC[C@](N)(CO)C3)ccc2C1 (stereo in doubt; 21b)
Activity [14]: 2%

CCCC/C=C/[C@@H]1CCc2cc([C@H]3CC[C@](N)(CO)C3)ccc2C1
Activity [1]: 72%
Ratio [2]: 2.6
half-life [5]: > 75 h
concentration at 4 h [6]: 57 nM
concentration at 24 h [7]: 77 nM
Activity (Rattus norvegicus [8]): 0%

CCCCCOC1CCc2cc([C@H]3CC[C@](N)(CO)C3)ccc2C1 (stereo in doubt; 10b)
Activity [1]: 67%
Ratio [2]: 0.27
Activity [4]: -49%
concentration [6, 16]: 215 nM
concentration [7]: 240 nM
Activity (Rattus norvegicus [8]; 1 mg/kg, 4 h): 32%
Activity [9]: -12%

COCCC1CCc2cc([C@H]3CC[C@](N)(CO)C3)ccc2C1 (stereo in doubt; 21a)
Activity (Rattus norvegicus [10]): 0%
Activity [14]: 12%

COCCOC[C@@H]1CCc2cc([C@H]3CC[C@](N)(CO)C3)ccc2C1
Activity [1]: 13%
fold change (FC) [3]: 1.3
concentration at 4 h [6]: 15 nM
Ct [7]: Bld
Activity (Rattus norvegicus [8]): 16%

CC/C=C\CC[C@@H]1CCc2cc([C@H]3CC[C@](N)(CO)C3)ccc2C1
Activity [1]: 69%
Ratio [2]: 1.3
Activity [4]: -38%
half-life [5]: 5 h
concentration at 4 h [6]: 165 nM
concentration at 24 h [7]: 180 nM
Activity (Rattus norvegicus [8]): 31%
Activity [9]: -21%
